Reference: ChEMBL document CHEMBL3244344, “Nucleoside conjugates as potential antitumor agents. 2. Synthesis and biological activity of 1-(beta-D-arabinofuranosyl)cytosine conjugates of prednisolone and prednisone” (J Med Chem, 1979)

Assays:
L1210 [1] = assay: Antitumor activity against mouse L1210 cells allografted in C3D2F1/J mouse assessed as increase in life span at 18.2 mg/kg, ip qd administered for 5 days co-administered with 27 mg/kg prednisolone relative to control; type: functional
Mus musculus [2] = assay: Toxicity in C3D2F1/J mouse allografted with mouse L1210 cells assessed as body weight change at 18.3 mg/kg, ip qd administered for 5 days measured on day 8 co-administered with 27 mg/kg prednisone (reference value: 1.81 +/- 0.79 g); type: organism-based; conditions: in vivo, 120 h
L1210 [3] = assay: Antitumor activity against mouse L1210 cells allografted in C3D2F1/J mouse assessed as increase in life span at 50 mg/kg, ip qd administered for 5 days relative to control; type: functional; conditions: 120 h, route intraperitoneal
Mus musculus [4] = assay: Toxicity in C3D2F1/J mouse allografted with mouse L1210 cells assessed as body weight change at 18.2 mg/kg, ip qd administered for 5 days measured on day 8 co-administered with 27 mg/kg prednisolone (reference value: 1.81 +/- 0.79 g); type: organism-based; conditions: in vivo, 120 h
Mus musculus [5] = assay: Toxicity in C3D2F1/J mouse allografted with mouse L1210 cells assessed as body weight change at 18.2 mg/kg, ip qd administered for 5 days measured on day 8 (reference value: 1.81 +/- 0.79 g); type: organism-based; design: dose 18.2 mg/kg, route intraperitoneal; conditions: in vivo, 120 h
Mus musculus [6] = assay: Toxicity in C3D2F1/J mouse allografted with mouse L1210 cells assessed as body weight change at 25 mg/kg, ip qd administered for 5 days measured on day 8 (reference value: 1.81 +/- 0.79 g); type: organism-based; design: dose 25 mg/kg, route intraperitoneal; conditions: in vivo, 120 h
L1210 [7] = assay: Antitumor activity against mouse L1210 cells allografted in C3D2F1/J mouse assessed as median survival time at 18.2 mg/kg, ip qd administered for 5 days co-administered with 27 mg/kg prednisolone (reference value: 9 days); type: functional
L1210 [8] = assay: Antitumor activity against mouse L1210 cells allografted in C3D2F1/J mouse assessed as median survival time at 18.3 mg/kg, ip qd administered for 5 days co-administered with 27 mg/kg prednisone (reference value: 9 days); type: functional
L1210 [9] = assay: Antitumor activity against mouse L1210 cells allografted in C3D2F1/J mouse assessed as increase in life span at 25 mg/kg, ip qd administered for 5 days relative to control; type: functional; conditions: 120 h, route intraperitoneal
L1210 [10] = assay: Antitumor activity against mouse L1210 cells allografted in C3D2F1/J mouse assessed as increase in life span at 18.3 mg/kg, ip qd administered for 5 days co-administered with 27 mg/kg prednisone relative to control; type: functional
L1210 [11] = assay: Cytotoxicity against mouse L1210 cells assessed as growth inhibition measured at 72 hrs by trypan blue exclusion assay; type: functional; conditions: L1210, 72 h, read-out: ED50 (the source's name)
Outline: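 L1210 mouse lymphoid leukemia cells seeded at 2–3 × 10⁵ cells/mL in RPMI 1640 + 10% fetal calf serum with compound (from Me2SO stock, final Me2SO 0.5%, compound 100 μM or lower). Viable cells counted by 0.05% Trypan blue exclusion in a hemocytometer at 24, 48, 72 h. Treated/untreated density ratio. ED50 at 72 h interpolated from response curves of three separate experiments.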

L1210 [12] = assay: Antitumor activity against mouse L1210 cells allografted in C3D2F1/J mouse assessed as increase in life span at 18.2 mg/kg, ip qd administered for 5 days relative to control; type: functional; conditions: 120 h, route intraperitoneal
L1210 [13] = assay: Antitumor activity against mouse L1210 cells allografted in C3D2F1/J mouse assessed as median survival time at 25 mg/kg, ip qd administered for 5 days (reference value: 8 days); type: functional; conditions: route intraperitoneal
L1210 [14] = assay: Antitumor activity against mouse L1210 cells allografted in C3D2F1/J mouse assessed as median survival time at 18.2 mg/kg, ip qd administered for 5 days (reference value: 10 days); type: functional; conditions: route intraperitoneal
Mus musculus [15] = assay: Toxicity in C3D2F1/J mouse allografted with mouse L1210 cells assessed as body weight change at 50 mg/kg, ip qd administered for 5 days measured on day 8 (reference value: 1.81 +/- 0.79 g); type: organism-based; design: dose 50 mg/kg, route intraperitoneal; conditions: in vivo, 120 h
L1210 [16] = assay: Antitumor activity against mouse L1210 cells allografted in C3D2F1/J mouse assessed as median survival time at 50 mg/kg, ip qd administered for 5 days (reference value: 9 days); type: functional; conditions: route intraperitoneal
L1210 [17] = assay: Antitumor activity against mouse L1210 cells allografted in C3D2F1/J mouse assessed as increase in life span at 27 mg/kg, ip qd administered for 5 days relative to control; type: functional; conditions: 120 h, route intraperitoneal
Mus musculus [18] = assay: Toxicity in C3D2F1/J mouse allografted with mouse L1210 cells assessed as body weight change at 27 mg/kg, ip qd administered for 5 days measured on day 8 (reference value: 1.81 +/- 0.79 g); type: organism-based; design: dose 27 mg/kg, route intraperitoneal; conditions: in vivo, 120 h
L1210 [19] = assay: Antitumor activity against mouse L1210 cells allografted in C3D2F1/J mouse assessed as median survival time at 27 mg/kg, ip qd administered for 5 days (reference value: 10 days); type: functional; conditions: route intraperitoneal

SMILES: Nc1ccn([C@@H]2O[C@H](CO)[C@@H](O)[C@@H]2O)c(=O)n1 [CYTARABINE]
- ILS (L1210 [1]): 40%
- Activity (Mus musculus [2]): -1.25 g
- ILS at 50 mg/kg (L1210 [3]): 11.1%
- Activity (Mus musculus [4]): -2.46 g
- Activity (Mus musculus [5]): -3.64 g
- Activity (Mus musculus [6]): -3.8 g
- MST (L1210 [7]): 14 days
- MST (L1210 [8]): 13 days
- ILS at 25 mg/kg (L1210 [9]): 18.8%
- ILS (L1210 [10]): 44%
- EC50 (L1210 [11]): 0.1 µM
- ILS at 18.2 mg/kg (L1210 [12]): 45%
- MST (L1210 [13]): 9.5 days
- MST (L1210 [14]): 14.5 days
- Activity (Mus musculus [15]): -4.2 g
- MST (L1210 [16]): 10 days

SMILES: C[C@]12C=CC(=O)C=C1CC[C@@H]1[C@@H]2[C@@H](O)C[C@@]2(C)[C@H]1CC[C@]2(O)C(=O)CO [PREDNISOLONE]
- ILS at 27 mg/kg (L1210 [17]): -5%
- Activity (Mus musculus [18]): -0.85 g
- MST (L1210 [19]): 9.5 days
- EC50 (L1210 [11]): 100 µM

SMILES: C[C@]12C=CC(=O)C=C1CC[C@@H]1[C@@H]2C(=O)C[C@@]2(C)[C@H]1CC[C@]2(O)C(=O)CO [PREDNISONE]
- ILS at 27 mg/kg (L1210 [17]): -5%
- Activity (Mus musculus [18]): -1.01 g
- MST (L1210 [19]): 9.5 days
- EC50 (L1210 [11]): > 100 µM
